Reference: ChEMBL document CHEMBL1828575, “Design, synthesis and antiproliferative activities of biarylolefins based on polyhydroxylated and carbohydrate scaffolds” (Eur J Med Chem, 2011)

How the values were obtained:
PC-3 [1] = test: Cytotoxicity against human PC3 cells at 10^-6 M after 72 hrs by MTS assay; type: functional; conditions: PC-3, 72 h, read-out: GI
Outline: (§1)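 Preliminary screen at 10^-5 and 10^-6 M. Cells were grown in RPMI with 10% fetal calf serum plus penicillin, streptomycin and fungizone under 5% CO₂, plated in 96-well plates, and dosed 24 h later from DMSO stocks (1% DMSO final, same in controls). After 72 h, MTS was added for 3 h at 37 °C and absorbance read at 490 nm. Inhibition was calculated as (1 − OD treated/OD control) × 100, in triplicate.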

SF-268 [2] = test: Cytotoxicity against human SF268 cells at 10^-6 M after 72 hrs by MTS assay; type: functional; conditions: SF-268, 72 h, read-out: GI; outline: as §1
SK-OV-3 [3] = test: Cytotoxicity against human SKOV3 cells at 10^-6 M after 72 hrs by MTS assay; type: functional; conditions: SK-OV-3, 72 h, read-out: GI; outline: as §1
OVCAR-8 [4] = test: Cytotoxicity against human OVCAR8 cells at 10^-6 M after 72 hrs by MTS assay; type: functional; conditions: OVCAR-8, 72 h, read-out: GI; outline: as §1
MIA PaCa-2 [5] = test: Cytotoxicity against human MIAPaCa2 cells at 10^-6 M after 72 hrs by MTS assay; type: functional; conditions: MIA PaCa-2, 72 h, read-out: GI
HL-60 [6] = test: Cytotoxicity against human HL60 cells at 10^-6 M after 72 hrs by MTS assay; type: functional; conditions: HL-60, 72 h, read-out: GI
Outline: (§2)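 Cells grown in RPMI with 10% fetal calf serum, penicillin, streptomycin and fungizone under 5% CO₂. Plated in 96-well plates and dosed 24 h later with compound in DMSO (1% final DMSO; controls got DMSO alone). After 72 h, MTS was added for 3 h at 37 °C and A490 read. Inhibition = (1 − OD treated/OD control) × 100, in triplicate.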

[7] = Cytotoxicity against human HL60R cells at 10^-6 M after 72 hrs by MTS assay; type: functional; conditions: read-out: GI; outline: as §2
K562 [8] = test: Cytotoxicity against human K562 cells at 10^-6 M after 72 hrs by MTS assay; type: functional; conditions: K562, 72 h, read-out: GI; outline: as §2
[9] = Cytotoxicity against human Hs 578T cells assessed as cellular growth at 10 uM after 48 hrs by SRB assay; type: functional
SW-620 = test: Cytotoxicity against human SW620 cells assessed as cellular growth at 10 uM after 48 hrs by SRB assay; type: functional
HCT-116 [10] = test: Cytotoxicity against human HCT116 cells at 10^-5 M after 72 hrs by MTS assay; type: functional; conditions: HCT-116, 72 h, read-out: GI; outline: as §2
HT-29 [11] = test: Cytotoxicity against human HT-29 cells at 10^-5 M after 72 hrs by MTS assay; type: functional; conditions: HT-29, 72 h, read-out: GI; outline: as §2
HCT-15 [12] = test: Cytotoxicity against human HCT15 cells at 10^-5 M after 72 hrs by MTS assay; type: functional; conditions: HCT-15, 72 h, read-out: GI; outline: as §2
[13] = Cytotoxicity against human MDA231 cells at 10^-5 M after 72 hrs by MTS assay; type: functional; conditions: MDA-MB-231, 72 h, read-out: GI; outline: as §1
A549 [14] = test: Cytotoxicity against human A549 cells at 10^-5 M after 72 hrs by MTS assay; type: functional; conditions: A549, 72 h, read-out: GI; outline: as §2
PC-3 [15] = test: Cytotoxicity against human PC3 cells at 10^-5 M after 72 hrs by MTS assay; type: functional; conditions: PC-3, 72 h, read-out: GI; outline: as §1
SF-268 [16] = test: Cytotoxicity against human SF268 cells at 10^-5 M after 72 hrs by MTS assay; type: functional; conditions: SF-268, 72 h, read-out: GI; outline: as §1
SK-OV-3 [17] = test: Cytotoxicity against human SKOV3 cells at 10^-5 M after 72 hrs by MTS assay; type: functional; conditions: SK-OV-3, 72 h, read-out: GI; outline: as §1
OVCAR-8 [18] = test: Cytotoxicity against human OVCAR8 cells at 10^-5 M after 72 hrs by MTS assay; type: functional; conditions: OVCAR-8, 72 h, read-out: GI; outline: as §1
MIA PaCa-2 [19] = test: Cytotoxicity against human MIAPaCa2 cells at 10^-5 M after 72 hrs by MTS assay; type: functional; conditions: MIA PaCa-2, 72 h, read-out: GI
HL-60 [20] = test: Cytotoxicity against human HL60 cells at 10^-5 M after 72 hrs by MTS assay; type: functional; conditions: HL-60, 72 h, read-out: GI; outline: as §2
[21] = Cytotoxicity against human HL60R cells at 10^-5 M after 72 hrs by MTS assay; type: functional, HL-60; conditions: read-out: GI; outline: as §2
K562 [22] = test: Cytotoxicity against human K562 cells at 10^-5 M after 72 hrs by MTS assay; type: functional; conditions: K562, 72 h, read-out: GI; outline: as §2
HCC 2998 = test: Cytotoxicity against human HCC2998 cells assessed as cellular growth at 10 uM after 48 hrs by SRB assay; type: functional
Outline: (§3)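 NCI60 single-dose screen of cells in RPMI 1640 with 5% FBS and 2 mM L-glutamine, preincubated 24 h at 37 °C, 5% CO₂. Cells were then exposed 48 h to compound added from DMSO stock. TCA-fixed, stained with 0.4% SRB in 1% acetic acid, dye solubilised in 10 mM Tris base and read at 515 nm. Growth is given as percent of untreated control.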

SK-MEL-28 = test: Cytotoxicity against human SK-MEL-28 cells assessed as cellular growth at 10 uM after 48 hrs by SRB assay; type: functional
A498 = test: Cytotoxicity against human A498 cells assessed as cellular growth at 10 uM after 48 hrs by SRB assay; type: functional; outline: as §3
RXF 393 = test: Cytotoxicity against human RXF393 cells assessed as cellular growth at 10 uM after 48 hrs by SRB assay; type: functional
M14 = test: Antitumor activity against human M14 cells after 48 hrs by SRB assay; type: functional; conditions: M14, 48 h
Outline: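 NCI60 panel in RPMI 1640 with 5% FBS and 2 mM L-glutamine. Cells were plated at 5000–40,000/well by doubling time, held 24 h, then time-zero plates were TCA-fixed. Five concentrations (10-fold or half-log dilutions of DMSO stocks) were applied for 48 h at 37 °C, 5% CO2. Cells were fixed with cold TCA (10% final adherent, 16% suspension) and stained with 0.4% SRB. Bound dye was dissolved in 10 mM Tris and read at 515 nm. GI50, TGI and LC50 were calculated per line.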

HCT-116 [23] = test: Cytotoxicity against human HCT116 cells at 10^-6 M after 72 hrs by MTS assay; type: functional; conditions: HCT-116, 72 h, read-out: GI; outline: as §2
HT-29 [24] = test: Cytotoxicity against human HT-29 cells at 10^-6 M after 72 hrs by MTS assay; type: functional; conditions: HT-29, 72 h, read-out: GI; outline: as §2
HCT-15 [25] = test: Cytotoxicity against human HCT15 cells at 10^-6 M after 72 hrs by MTS assay; type: functional; conditions: HCT-15, 72 h, read-out: GI; outline: as §2
MCF7 = test: Cytotoxicity against human MCF7 cells at 10^-6 M after 72 hrs by MTS assay; type: functional; conditions: MCF7, 72 h, read-out: GI
[26] = Cytotoxicity against human MDA231 cells at 10^-6 M after 72 hrs by MTS assay; type: functional; conditions: MDA-MB-231, 72 h, read-out: GI; outline: as §1
A549 [27] = test: Cytotoxicity against human A549 cells at 10^-6 M after 72 hrs by MTS assay; type: functional; conditions: A549, 72 h, read-out: GI; outline: as §2

SMILES: COc1ccc(/C(=C2/O[C@@H]([C@H]3COC(C)(C)O3)[C@H]3OC(C)(C)O[C@@H]23)c2cc(OC)c(OC)c(OC)c2)cc1O
- inhibition of growth at 1 µM (PC-3 [1]): 0%
- inhibition of growth at 1 µM (SF-268 [2]): 7%
- inhibition of growth at 1 µM (SK-OV-3 [3]): 0%
- inhibition of growth at 1 µM (OVCAR-8 [4]): 0%
- inhibition of growth at 1 µM (MIA PaCa-2 [5]): 0%
- inhibition of growth at 1 µM (HL-60 [6]): 2%
- inhibition of growth at 1 µM [7]: 8%
- inhibition of growth at 1 µM (K562 [8]): 2%
- Activity [9]: 22.15%
- Activity (SW-620): 15.44%
- inhibition of growth at 10 µM (HCT-116 [10]): 39%
- inhibition of growth at 10 µM (HT-29 [11]): 3%
- inhibition of growth at 10 µM (HCT-15 [12]): 66%
- inhibition of growth at 10 µM [13]: 79%
- inhibition of growth at 10 µM (A549 [14]): 35%
- inhibition of growth at 10 µM (PC-3 [15]): 71%
- inhibition of growth at 10 µM (SF-268 [16]): 68%
- inhibition of growth at 10 µM (SK-OV-3 [17]): 48%
- inhibition of growth at 10 µM (OVCAR-8 [18]): 17%
- inhibition of growth at 10 µM (MIA PaCa-2 [19]): 30%
- inhibition of growth at 10 µM (HL-60 [20]): 69%
- inhibition of growth at 10 µM [21]: 63%
- inhibition of growth at 10 µM (K562 [22]): 82%
- Activity (HCC 2998): 102.13%
- Activity (SK-MEL-28): 59.6%
- Activity (A498): 63.35%
- Activity (RXF 393): 81.92%
- GI50 (M14; read-out: GI50): 2.4 µM
- CC50 (M14; read-out: LC50 (the source's name)): > 100 µM
- TGI (M14; read-out: TGI): 5.9 µM
- GI50 (M14; read-out: pGI50 (converted)): 2.4 µM
- CC50 (M14; read-out: pLC50 (the source's name) (converted)): > 100 µM
- TGI (M14; read-out: pTGI (converted)): 5.89 µM
- inhibition of growth at 1 µM (HCT-116 [23]): 0%
- inhibition of growth at 1 µM (HT-29 [24]): 2%
- inhibition of growth at 1 µM (HCT-15 [25]): 3%
- inhibition of growth at 1 µM (MCF7): 0%
- inhibition of growth at 1 µM [26]: 0%
- inhibition of growth at 1 µM (A549 [27]): 1%
